ChEMBL document CHEMBL1140723, “Positive and negative modulation of group I metabotropic glutamate receptors” (J Med Chem, 2008)
Active and inactive are the calls of the source. No cut-off for these calls is given here.

Legend:
[1] = biological target: T1, Metabotropic glutamate receptor 5 (Rattus norvegicus, UniProt P31424); experiment: Displacement of [3H]MPEP from rat mGluR5
[2] = biological target: T2, Metabotropic glutamate receptor 1 (Rattus norvegicus, UniProt P23385); experiment: Antagonist activity at rat mGluR1 expressed in cerebellar granule cells assessed as accumulation of [3H]inositol phosphate; assay type: functional, cell-based
[3] = biological target: Metabotropic glutamate receptor 5 (Rattus norvegicus) (UniProt P31424); experiment: Displacement of [3H]MPEP from rat mGluR5 upto 10 uM
In short: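 Membranes were washed four times in 50 mM Tris-HCl pH 8.0 and resuspended in 50 mM Tris-HCl pH 7.5. 125–250 µg protein was incubated with 5 nM [3H]MPEP and test agent (up to 10 µM), up to 5% DMSO, 60 min at RT. Nonspecific binding: 10 µM MPEP. Filtered on glass fibre filters, rinsed with ice-cold buffer, then scintillation counted.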

[4] = biological target: T2, Metabotropic glutamate receptor 1; experiment: (§1) Antagonist activity at rat mGluR1 by FLIPR assay; assay type: functional
[5] = biological target: T1, Metabotropic glutamate receptor 5; experiment: Antagonist activity at mGluR5 in Sprague-Dawley rat astrocyte assessed as L-quisqualate induced potentiation of intracellular calcium level by FLIPR assay; assay type: functional, cell-based
[6] = biological target: T3, Metabotropic glutamate receptor 5 (Homo sapiens, UniProt P41594); experiment: Antagonist activity at human mGluR5 expressed in CHO cells assessed as L-glutamate induced potentiation of intracellular calcium level by FLIPR assay; assay type: functional, cell-based
In short: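 Human mGluR5 FLIPR calcium assay. Cells were loaded with Ca-sensitive dye for 2 h at RT in HEPES-buffered saline, pH 7.3. The dye kit contained glutamic-pyruvate transferase, Na-pyruvate and pyridoxal phosphate to avoid glutamate build-up. Compounds were preincubated 5 min before L-glutamate, and the intracellular calcium rise was read as RFU.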
Target sequence in this assay (P41594 whole entry): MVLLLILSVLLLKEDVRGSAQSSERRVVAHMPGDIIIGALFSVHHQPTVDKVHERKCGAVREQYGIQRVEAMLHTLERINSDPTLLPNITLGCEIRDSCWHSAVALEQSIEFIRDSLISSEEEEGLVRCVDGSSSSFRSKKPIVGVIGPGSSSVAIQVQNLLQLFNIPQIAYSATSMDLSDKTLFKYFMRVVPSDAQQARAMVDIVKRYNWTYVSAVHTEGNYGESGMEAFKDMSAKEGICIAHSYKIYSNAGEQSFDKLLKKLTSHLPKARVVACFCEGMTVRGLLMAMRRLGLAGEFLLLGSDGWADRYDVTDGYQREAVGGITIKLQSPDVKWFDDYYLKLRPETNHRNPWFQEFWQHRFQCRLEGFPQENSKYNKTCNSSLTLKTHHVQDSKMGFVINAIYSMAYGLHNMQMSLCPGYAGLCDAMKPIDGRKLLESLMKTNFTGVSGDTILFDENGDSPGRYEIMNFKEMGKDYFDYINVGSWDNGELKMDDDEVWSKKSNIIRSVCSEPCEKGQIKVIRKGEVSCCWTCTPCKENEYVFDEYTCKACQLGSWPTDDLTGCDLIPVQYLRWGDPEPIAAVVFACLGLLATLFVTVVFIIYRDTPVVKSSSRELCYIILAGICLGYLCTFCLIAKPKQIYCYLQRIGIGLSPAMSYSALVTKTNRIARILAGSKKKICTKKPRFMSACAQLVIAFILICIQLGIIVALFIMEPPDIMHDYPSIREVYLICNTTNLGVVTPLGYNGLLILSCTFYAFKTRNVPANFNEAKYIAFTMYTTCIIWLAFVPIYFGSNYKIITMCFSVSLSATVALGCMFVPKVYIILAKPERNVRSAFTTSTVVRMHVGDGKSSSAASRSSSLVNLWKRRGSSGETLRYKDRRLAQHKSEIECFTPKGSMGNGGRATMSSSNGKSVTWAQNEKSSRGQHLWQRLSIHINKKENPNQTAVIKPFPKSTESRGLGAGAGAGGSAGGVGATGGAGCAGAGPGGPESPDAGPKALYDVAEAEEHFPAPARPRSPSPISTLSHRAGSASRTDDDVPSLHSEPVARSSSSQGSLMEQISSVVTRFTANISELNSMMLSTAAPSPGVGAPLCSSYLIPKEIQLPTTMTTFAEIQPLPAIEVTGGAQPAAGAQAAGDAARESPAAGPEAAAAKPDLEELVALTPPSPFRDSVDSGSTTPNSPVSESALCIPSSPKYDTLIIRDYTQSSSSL

[7] = biological target: T3, Metabotropic glutamate receptor 5; experiment: Positive modulation of human mGluR5 assessed as fold left shift of L-glutamate EC50 by calcium FLIPR assay
Target sequence in this assay (P41594 21-1212 limits assumed): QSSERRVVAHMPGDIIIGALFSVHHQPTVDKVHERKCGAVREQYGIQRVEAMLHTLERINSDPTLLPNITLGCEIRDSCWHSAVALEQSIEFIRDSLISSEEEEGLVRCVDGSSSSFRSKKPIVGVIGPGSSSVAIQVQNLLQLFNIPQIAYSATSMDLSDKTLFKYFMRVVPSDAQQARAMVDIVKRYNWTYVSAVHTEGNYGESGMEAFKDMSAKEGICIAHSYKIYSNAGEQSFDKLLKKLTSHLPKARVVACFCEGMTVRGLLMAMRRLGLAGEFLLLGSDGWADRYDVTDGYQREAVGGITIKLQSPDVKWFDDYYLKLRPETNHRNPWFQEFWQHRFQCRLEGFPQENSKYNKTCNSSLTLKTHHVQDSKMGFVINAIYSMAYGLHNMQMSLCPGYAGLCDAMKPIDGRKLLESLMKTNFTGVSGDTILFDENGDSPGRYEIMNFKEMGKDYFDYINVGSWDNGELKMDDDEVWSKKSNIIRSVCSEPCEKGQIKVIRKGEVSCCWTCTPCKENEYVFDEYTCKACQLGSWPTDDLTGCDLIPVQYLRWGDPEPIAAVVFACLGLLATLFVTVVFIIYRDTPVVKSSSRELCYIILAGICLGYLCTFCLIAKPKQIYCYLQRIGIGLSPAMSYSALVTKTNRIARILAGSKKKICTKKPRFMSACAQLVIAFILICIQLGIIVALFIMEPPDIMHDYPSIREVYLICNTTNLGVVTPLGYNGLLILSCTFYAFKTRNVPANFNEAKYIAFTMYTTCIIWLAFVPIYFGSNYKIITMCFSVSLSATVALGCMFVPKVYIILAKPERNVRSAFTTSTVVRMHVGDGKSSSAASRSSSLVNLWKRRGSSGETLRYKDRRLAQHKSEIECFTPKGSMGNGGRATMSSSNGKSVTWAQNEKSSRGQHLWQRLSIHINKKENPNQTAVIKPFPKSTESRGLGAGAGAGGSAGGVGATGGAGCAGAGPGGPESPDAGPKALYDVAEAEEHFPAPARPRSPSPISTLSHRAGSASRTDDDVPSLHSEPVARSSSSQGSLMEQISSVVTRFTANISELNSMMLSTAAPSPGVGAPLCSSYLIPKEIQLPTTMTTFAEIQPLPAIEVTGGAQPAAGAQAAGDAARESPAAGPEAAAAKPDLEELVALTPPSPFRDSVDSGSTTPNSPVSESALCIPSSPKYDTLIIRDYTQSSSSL

[8] = biological target: Metabotropic glutamate receptor 5 (Rattus norvegicus) (UniProt P31424); experiment: Positive modulation of rat mGluR5 assessed as fold left shift of L-quisqualate EC50 by calcium FLIPR assay
[9] = biological target: Metabotropic glutamate receptor 1 (Rattus norvegicus) (UniProt P23385); experiment: as §1; assay type: functional
Sequence of Metabotropic glutamate receptor 1 (Rattus norvegicus) (P23385 19-1199 limits assumed): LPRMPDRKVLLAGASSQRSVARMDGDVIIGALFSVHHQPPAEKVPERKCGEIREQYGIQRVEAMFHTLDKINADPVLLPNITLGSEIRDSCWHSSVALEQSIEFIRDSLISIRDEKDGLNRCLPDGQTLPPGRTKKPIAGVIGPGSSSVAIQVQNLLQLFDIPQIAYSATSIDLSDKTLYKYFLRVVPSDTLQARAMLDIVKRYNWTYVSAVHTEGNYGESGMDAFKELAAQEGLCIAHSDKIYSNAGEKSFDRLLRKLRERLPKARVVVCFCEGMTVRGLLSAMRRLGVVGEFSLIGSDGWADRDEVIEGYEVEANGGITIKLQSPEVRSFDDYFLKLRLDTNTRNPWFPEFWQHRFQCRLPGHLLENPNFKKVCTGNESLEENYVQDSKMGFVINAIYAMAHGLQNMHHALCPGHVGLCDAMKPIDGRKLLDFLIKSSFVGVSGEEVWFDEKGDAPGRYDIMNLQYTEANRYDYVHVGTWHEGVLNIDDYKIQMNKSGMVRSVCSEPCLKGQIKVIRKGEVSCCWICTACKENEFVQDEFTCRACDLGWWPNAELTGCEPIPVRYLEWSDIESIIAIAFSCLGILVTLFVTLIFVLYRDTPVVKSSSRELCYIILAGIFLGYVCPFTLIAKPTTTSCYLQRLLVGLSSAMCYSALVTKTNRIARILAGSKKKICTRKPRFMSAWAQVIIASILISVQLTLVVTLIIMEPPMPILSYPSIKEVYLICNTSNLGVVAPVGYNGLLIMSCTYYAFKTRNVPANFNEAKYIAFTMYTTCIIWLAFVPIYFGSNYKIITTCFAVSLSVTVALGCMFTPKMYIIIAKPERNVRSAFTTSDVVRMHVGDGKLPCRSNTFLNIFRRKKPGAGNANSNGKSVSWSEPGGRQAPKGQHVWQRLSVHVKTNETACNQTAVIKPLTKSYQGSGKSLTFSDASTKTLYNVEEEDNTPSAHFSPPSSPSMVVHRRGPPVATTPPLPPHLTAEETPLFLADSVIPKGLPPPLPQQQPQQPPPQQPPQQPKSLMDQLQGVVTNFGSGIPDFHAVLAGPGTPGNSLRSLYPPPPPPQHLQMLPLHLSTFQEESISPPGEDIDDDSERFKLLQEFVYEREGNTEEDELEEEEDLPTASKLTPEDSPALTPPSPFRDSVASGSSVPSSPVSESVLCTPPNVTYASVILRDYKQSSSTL

[10] = biological target: T3, Metabotropic glutamate receptor 5; experiment: Reversal of antagonist activity at human mGluR5 expressed in CHO cells in presence of L-glutamate mGluR5 agonist at 10 uM by FLIPR assay; assay type: functional, cell-based
Target sequence in this assay (P41594 21-1212 limits assumed): as the sequence (P41594 21-1212 limits assumed) above

[11] = biological target: Metabotropic glutamate receptor 5 (Rattus norvegicus) (UniProt P31424); experiment: Reversal of antagonist activity at Sprague-Dawley rat astrocyte mGluR5 in presence of L-quisqualate mGluR5 agonist at 10 uM by FLIPR assay; assay type: functional

T1 sequence (P31424 whole entry): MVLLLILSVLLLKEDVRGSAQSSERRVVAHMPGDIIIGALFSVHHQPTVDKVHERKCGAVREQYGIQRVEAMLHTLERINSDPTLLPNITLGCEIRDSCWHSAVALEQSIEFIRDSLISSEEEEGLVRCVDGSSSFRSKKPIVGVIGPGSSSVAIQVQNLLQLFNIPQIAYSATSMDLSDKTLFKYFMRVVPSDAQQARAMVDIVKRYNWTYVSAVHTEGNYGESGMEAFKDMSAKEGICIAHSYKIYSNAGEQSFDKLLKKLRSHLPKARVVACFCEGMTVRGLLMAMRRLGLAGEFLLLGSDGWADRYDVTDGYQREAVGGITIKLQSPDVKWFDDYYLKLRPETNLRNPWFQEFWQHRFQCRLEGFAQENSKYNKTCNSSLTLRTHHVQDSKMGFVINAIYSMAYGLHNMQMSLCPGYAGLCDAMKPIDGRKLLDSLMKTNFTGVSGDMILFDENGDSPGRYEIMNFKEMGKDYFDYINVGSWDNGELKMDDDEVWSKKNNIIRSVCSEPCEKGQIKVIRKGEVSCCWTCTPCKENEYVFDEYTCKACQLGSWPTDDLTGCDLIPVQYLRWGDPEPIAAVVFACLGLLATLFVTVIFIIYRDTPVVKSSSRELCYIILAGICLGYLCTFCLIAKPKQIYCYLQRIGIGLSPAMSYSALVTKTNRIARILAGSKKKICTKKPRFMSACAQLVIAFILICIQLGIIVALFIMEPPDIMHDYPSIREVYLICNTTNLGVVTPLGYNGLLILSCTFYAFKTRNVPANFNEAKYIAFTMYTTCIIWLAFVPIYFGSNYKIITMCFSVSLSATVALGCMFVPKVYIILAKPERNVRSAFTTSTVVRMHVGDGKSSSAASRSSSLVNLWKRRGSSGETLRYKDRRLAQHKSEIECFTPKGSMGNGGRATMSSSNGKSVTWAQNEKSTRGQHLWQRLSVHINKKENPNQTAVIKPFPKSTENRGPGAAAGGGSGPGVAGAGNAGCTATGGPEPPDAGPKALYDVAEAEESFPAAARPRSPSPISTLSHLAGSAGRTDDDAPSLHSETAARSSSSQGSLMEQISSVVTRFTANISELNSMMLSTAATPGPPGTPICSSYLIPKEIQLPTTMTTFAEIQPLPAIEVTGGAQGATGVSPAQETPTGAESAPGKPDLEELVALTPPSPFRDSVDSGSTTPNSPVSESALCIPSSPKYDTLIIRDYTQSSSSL

SMILES | IC50 [1] [nM] | IC50 [2] [nM] | Activity [3] | further results
CC1(C)CC(=O)c2cc(C#N)c(SCc3ccccc3)nc2C1 | 57000 | 4800 | – | –
O=C1CCCc2nc(OCc3ccccc3)ccc21 | 1900 | 25000 | – | –
O=C(NC12CC3CC(CC(C3)C1)C2)c1ccc2ccccc2n1 | – | 440 | – | –
CN(Cc1ccccc1)c1nc2c(cc1C#N)C(=O)CC(C)(C)C2 | – | 5300 | inactive | –
CN(C)C(=O)c1cc2c(nc1NC1CCCC1)CC(C)(C)CC2=O | 58000 | – | – | IC50 [4]: 21000 nM
OC1CCCc2nc(C#Cc3ccccc3)ccc21 (stereo not given) | – | – | – | EC50 [5]: 490 nM; Ki [1]: 7600 nM; EC50 [6]: 1130 nM; Activity [7]: 2; Activity [8]: 2.2
O[C@@H]1CCCc2nc(C#Cc3ccccc3)ccc21 | – | – | – | EC50 [5]: 180 nM; Ki [1]: 4710 nM; EC50 [6]: 980 nM; Activity [7]: 2.5; Activity [8]: 3.1
O[C@H]1CCCc2nc(C#Cc3ccccc3)ccc21 | – | – | – | EC50 [5]: 250 nM; Ki [1]: 9280 nM; EC50 [6]: 1080 nM; Activity [7]: 2.5; Activity [8]: 2
CC1(C)CC(=O)c2cc(C#N)c(N3CCN(c4ccc(F)cc4)CC3)nc2C1 | – | 160 | inactive | –
CN(Cc1ccccc1)c1nc2c(cc1C#N)C(=O)CCC2 | 80000 | 25000 | – | –
CC1(C)CC(=O)c2cc(N3CCOCC3)c(N3CC=C(c4ccc(F)cc4)CC3)nc2C1 | – | – | inactive | IC50 [4]: 15000 nM
CC1(C)CC(=O)c2cc(C#N)c(NCc3ccccc3)nc2C1 | – | 2500 | inactive | –
COC(=O)c1ccc(C#Cc2ccccc2)nc1 | 4600 | – | – | Ki [1]: 1400 nM
CC1(C)CC(=O)c2cc(C#N)c(N3CCc4ccccc4C3)nc2C1 | – | 1500 | inactive | –
CC1(C)CC(=O)c2cc(C#N)c(N3CC=C(c4ccc(F)cc4)CC3)nc2C1 | – | 110 | inactive | –
CC1(C)CC(=O)c2cc(-c3nn[nH]n3)c(NC3CCCC3)nc2C1 | – | – | inactive | IC50 [4]: 13000 nM
CCc1nc(C#N)c(N2CCc3ccccc3CC2)nc1C | – | 6 | – | –
O=C(NC12CC3CC(CC(C3)C1)C2)c1cnccn1 | – | 7000 | – | –
CC1(C)CC(=O)c2cc(C#N)c(NC3CCCC3)nc2C1 | 49000 | 78 | – | –
CC1(C)CC(=O)c2cc(C(=O)O)c(NC3CCCC3)nc2C1 | – | – | inactive | IC50 [4]: 23000 nM
CC1(C)CC(=O)c2cc(Br)c(NC3CCCC3)nc2C1 | 29000 | – | – | Activity [9]: inactive
O=C1CCCc2nc(C#Cc3ccccn3)ccc21 | 60000 | – | – | Ki [1]: 2360 nM
CC1(C)CC(=O)c2cc(C#N)c(NC34CC5CC(CC(C5)C3)C4)nc2C1 | – | – | inactive | –
CCCCNc1nc2c(cc1C#N)C(=O)CC(C)(C)C2 | – | 1700 | inactive | –

SMILES | IC50 [1] [nM] | IC50 [2] [nM] | Activity [3] | further results
CC1(C)CCc2nc(C#Cc3ccccc3)ccc2C1=O | 23 | – | – | Ki [1]: 51 nM
CC1(C)CC(=O)c2ccc(OCc3ccccc3)nc2C1 | 12000 | 21000 | – | –
CC1(C)CC(=O)c2cc([N+](=O)[O-])c(NC3CC=C(c4ccc(F)cc4)CC3)nc2C1 (stereo not given) | – | – | inactive | IC50 [4]: 12000 nM
CCCCCCNc1nc2c(cc1C#N)C(=O)CC(C)(C)C2 | – | 2600 | inactive | –
CC1(C)CC(=O)c2cc(C#N)c(NC3Cc4ccccc4C3)nc2C1 | – | 1900 | inactive | –
CC1(C)CC(=O)c2cc(-c3cncnc3)c(NC3CCCC3)nc2C1 | – | – | inactive | Activity [9]: inactive
CC1(C)CC(=O)c2cc(Cl)c(NC3CCCC3)nc2C1 | – | – | – | IC50 [4]: 7900 nM
CC1(C)CC(=O)c2cc(C#N)c(N3CCN(c4ccccc4)CC3)nc2C1 | – | 130 | inactive | –
CC1(C)CC(=O)c2cc(C#N)c(N3CC=C(c4ccccc4)CC3)nc2C1 | – | < 1000 | inactive | –
O=C(NC12CC3CC(CC(C3)C1)C2)c1cnc2ccccc2n1 | – | 5 | – | –
O=C1CCCc2nc(C#Cc3ccccc3)ccc21 | – | – | – | Activity [10]: Active; EC50 [5]: 34 nM; Ki [1]: 800 nM; Activity [7]: 3.2; Activity [11]: Active; Activity [8]: 2
N#Cc1cc2c(nc1NC1CCCCC1)CCCC2=O | – | 3000 | inactive | –
O=C1CCCc2nc(N3CCN(c4ccccc4)CC3)ccc21 | – | 10400 | inactive | –
CC1(C)CC(=O)c2ccc(NCc3ccccc3)nc2C1 | 8100 | 45000 | – | –
CC1(C)CC(=O)c2ccc(C#Cc3ccccn3)nc2C1 | 2600 | – | – | Ki [1]: 210 nM
CC1(C)CC(=O)c2cc(C#N)c(NC3CCCCC3)nc2C1 | – | 4000 | inactive | –
C(#Cc1ccc2c(n1)CCCC2)c1ccccc1 | 510 | – | – | Ki [1]: 1500 nM
COC1CCCc2nc(C#Cc3ccccc3)ccc21 (stereo not given) | 80 | – | – | Ki [1]: 139 nM
COc1ccc(N2CCN(c3nc4c(cc3C#N)C(=O)CC(C)(C)C4)CC2)cc1 | – | 7600 | inactive | –
CCCNc1nc2c(cc1C#N)C(=O)CC(C)(C)C2 | – | 2300 | inactive | –
O=C(NC12CC3CC(CC(C3)C1)C2)c1cnc2ccccc2c1 | – | 52 | – | –
N#Cc1cc2c(nc1SCc1ccccc1)CCCC2=O | – | 30000 | inactive | –
CC1(C)CC(=O)c2cc(Br)c(N3CCN(c4ccc(F)cc4)CC3)nc2C1 | 37000 | ≤ 1000 | – | –
